Assay results pooled from the literature.
Protocols differ between the studies behind these lines.
Cell line: PC-3
Observed: cell growth or viability

CC(=O)O[C@H]1[C@H](OC(C)=O)[C@@H](Nc2cc3cccnc3c3ncccc23)OC[C@@H]1OC(C)=O
IC50 (MTT; 48 h, dark): 1.4 µM

COc1cc(C(=O)c2nc(-c3cccc4[nH]ccc34)cs2)cc(OC)c1OC
IC50 (MTS; 72 h): 0.0065 µM

CC1(P2(=O)CCCCC2)C=CCC=C1
IC50 (MTT; 72 h): > 100 µM

CC(=NNC(=O)c1cc(-c2ccccc2)n(-c2ccc(S(N)(=O)=O)cc2)n1)c1ccc(C)cc1
IC50 (fluorescence; 48 h): 19.2 µM

COc1cc(C(=O)c2nc(-c3ccncc3)c[nH]2)cc(OC)c1OC
IC50 (MTS; 72 h): > 1 µM

NS(=O)(=O)c1ccc(-n2nc(-c3nnc(CCl)o3)cc2-c2ccccc2)cc1
IC50 (fluorescence; 48 h): 36.2 µM

O[C@@H]1[C@@H](O)[C@H](Nc2cc3cccnc3c3ncccc23)OC[C@H]1O
IC50 (MTT; 48 h, dark): 3.9 µM

CC(C)Cc1ccc([C@H](C)C(=O)O)cc1
IC50 (SRB; 72 h): 553 µM

CC(=O)O[C@H]1C(=O)[C@@]2(C)[C@H]([C@H](OC(=O)c3ccccc3)[C@]3(O)C[C@H](OC(=O)[C@H](O)[C@@H](NC(=O)c4ccccc4)c4ccccc4)C(C)=C1C3(C)C)[C@]1(OC(C)=O)CO[C@@H]1C[C@@H]2O
IC50 (MTS; 72 h): 0.0004 µM

CC1(P2(=O)CCCCC2)CCCCC1
IC50 (MTT; 72 h): > 100 µM

NS(=O)(=O)c1ccc(-n2nc(C(=O)NN=Cc3ccc(O)cc3)cc2-c2ccccc2)cc1
IC50 (fluorescence; 48 h): 17.2 µM

O=P1(C2CCCCC2)CCCCC1
IC50 (MTT; 72 h): 64.5 µM

COc1cc(C=NNC(=O)c2cc(-c3ccccc3)n(-c3ccc(S(N)(=O)=O)cc3)n2)cc(OC)c1OC
IC50 (fluorescence; 48 h): 33.4 µM

O=C1/C(=C/c2ccc3ccccc3c2O)NC(=S)N1c1ccccc1
IC50 (MTT): 6.04 mg/L

CS(=O)(=O)NCCCCN=C=S
IC50 (MTT; 24 h): 25.4 µM

COc1cc(C(=O)c2nc(-c3ccsc3)c[nH]2)cc(OC)c1OC
IC50 (MTS; 72 h): 0.0873 µM

CC(C)c1ccc(/C=C2\N=C(SCC(=O)O)N(c3ccccc3)C2=O)cc1
IC50 (MTT): 50 mg/L

COc1cc(C(=O)c2nc(-c3cccc4cc[nH]c34)c[nH]2)cc(OC)c1OC
IC50 (MTS; 72 h): 0.0316 µM

CC(=NNC(=O)c1cc(-c2ccccc2)n(-c2ccc(S(N)(=O)=O)cc2)n1)c1ccc(Br)cc1
IC50 (fluorescence; 48 h): 48 µM
